In BindingDB's records for doi:10.1021/acs.jmedchem.0c01897 (University of Michigan, 2021) one finds IC50 data, which are given here for 13 molecules.

The assay has as its target Signal transducer and activator of transcription 3 (Homo sapiens, UniProt P40763). Description: Inhibition of IL-6 induced STAT3 transcriptional activity in human HEK293 cells expressing SIE-luc2P preincubated for overnight followed by IL-6 stimulation and measured after 24 hr by Bio-Glo luciferase reagent based microplate reader assay. A digest of the protocol: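 GloResponse SIE-luc2P HEK-293 cells were seeded at 10,000/well and incubated overnight. STAT3 was activated with IL6 (100 ng/ml) for 24 h, then compound was added for 24 h. Bio-Glo luciferase reagent was added and luminescence read after 5 min. IC50 from three independent experiments, mean ± SD.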

Sequence of Signal transducer and activator of transcription 3 (P40763 whole entry): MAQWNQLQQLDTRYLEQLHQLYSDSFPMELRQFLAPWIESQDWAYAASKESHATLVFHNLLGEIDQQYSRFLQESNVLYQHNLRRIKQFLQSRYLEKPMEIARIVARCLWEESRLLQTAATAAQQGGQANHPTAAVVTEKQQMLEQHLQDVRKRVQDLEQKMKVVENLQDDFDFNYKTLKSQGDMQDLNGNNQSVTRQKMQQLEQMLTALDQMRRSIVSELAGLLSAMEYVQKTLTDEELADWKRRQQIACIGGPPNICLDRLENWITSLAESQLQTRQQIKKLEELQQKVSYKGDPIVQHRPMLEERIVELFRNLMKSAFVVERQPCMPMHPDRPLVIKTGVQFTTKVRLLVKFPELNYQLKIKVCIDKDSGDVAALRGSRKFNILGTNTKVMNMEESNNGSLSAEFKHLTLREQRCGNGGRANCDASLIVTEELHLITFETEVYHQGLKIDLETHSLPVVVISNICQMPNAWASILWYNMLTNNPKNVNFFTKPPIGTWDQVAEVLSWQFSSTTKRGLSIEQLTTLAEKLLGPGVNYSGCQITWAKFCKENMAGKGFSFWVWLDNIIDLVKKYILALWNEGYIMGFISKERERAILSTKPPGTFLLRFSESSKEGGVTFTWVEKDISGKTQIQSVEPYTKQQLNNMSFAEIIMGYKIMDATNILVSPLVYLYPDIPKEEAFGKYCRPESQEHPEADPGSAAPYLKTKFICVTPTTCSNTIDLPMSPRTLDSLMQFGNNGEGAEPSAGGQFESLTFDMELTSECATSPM

A word on the IC50: it is the concentration that gives 50% inhibition. On to `O=C1CCC(N2C(=O)c3cccc(NCCNC(=O)c4cc5c(o4)C(=O)c4ccccc4C5=O)c3C2=O)C(=O)N1` (stereo not drawn), for which half-maximal inhibition (IC50) required 15.3 µM.
Molecule `O=C1CCC(N2C(=O)c3cccc(NCCCCCNC(=O)c4cc5c(o4)C(=O)c4ccccc4C5=O)c3C2=O)C(=O)N1` (stereo not drawn) yielded an IC50 of 4.6 µM.
The figure for `O=C1CCC(N2C(=O)c3cccc(NCCOCCOCCOCCNC(=O)c4cc5c(o4)C(=O)c4ccccc4C5=O)c3C2=O)C(=O)N1` (stereo not drawn) is 2.6 µM.
In the case of `O=C1CCC(N2C(=O)c3cccc(NCCOCCOCCOCCOCCNC(=O)c4cc5c(o4)C(=O)c4ccccc4C5=O)c3C2=O)C(=O)N1` (stereo not drawn), the IC50 was found to be 2.7 µM.
As to `O=C1CCC(N2C(=O)c3cccc(NCCOCCOCCOCCOCCOCCOCCNC(=O)c4cc5c(o4)C(=O)c4ccccc4C5=O)c3C2=O)C(=O)N1` (stereo not drawn), half-maximal inhibition (IC50) was put at 2.5 µM.
`O=C1CCC(N2C(=O)c3cccc(NCCCCCC4CCN(CCNC(=O)c5cc6c(o5)C(=O)c5ccccc5C6=O)CC4)c3C2=O)C(=O)N1` (stereo not drawn): inhibition was half-maximal at 0.9 µM (IC50).
Turning to `O=C1CCC(N2C(=O)c3cccc(C#CCCCNC(=O)c4cc5c(o4)C(=O)c4ccccc4C5=O)c3C2=O)C(=O)N1` (stereo not drawn), the half-maximal inhibitory concentration (IC50) is 4.2 µM.
The figure for `O=C1CCC(N2C(=O)c3cccc(OCCCCNC(=O)c4cc5c(o4)C(=O)c4ccccc4C5=O)c3C2=O)C(=O)N1` (stereo not drawn) is 5.7 µM.
Turning to `O=C1CCC(N2Cc3c(NCCOCCOCCNC(=O)c4cc5c(o4)C(=O)c4ccccc4C5=O)cccc3C2=O)C(=O)N1` (stereo not drawn), the 50% inhibitory concentration (IC50) turned out to be 10.9 µM.
On to `CN1C(=O)CCC(N2C(=O)c3cccc(NCCCCCC4CCN(CCNC(=O)c5cc6c(o5)C(=O)c5ccccc5C6=O)CC4)c3C2=O)C1=O` (stereo not drawn), for which the IC50 came out at 1.7 µM.
The molecule `Cc1ncsc1-c1ccc(CNC(=O)[C@@H]2C[C@@H](O)CN2C(=O)[C@@H](NC(=O)COCCOCCNC(=O)c2cc3c(o2)C(=O)c2ccccc2C3=O)C(C)(C)C)cc1` registered an IC50 of 11.4 µM.
`Cc1ncsc1-c1ccc(CNC(=O)[C@@H]2C[C@@H](O)CN2C(=O)[C@@H](NC(=O)COCCNC(=O)c2cc3c(o2)C(=O)c2ccccc2C3=O)C(C)(C)C)cc1` registered an IC50 above 30 µM.
Molecule `O=C1CCC(N2C(=O)c3ccc(NCCOCCOCCNC(=O)c4cc5c(o4)C(=O)c4ccccc4C5=O)cc3C2=O)C(=O)N1` (stereo not drawn) had a half-maximal inhibitory concentration (IC50) of 3.4 µM.
